Among the data in ChEMBL document CHEMBL2062456, “Green synthesis and anti-infective activities of fluorinated pyrazoline derivatives” (2012) are MIC99 values, retold here.

Common to all, as to format: functional
For one assay, the system named is Candida albicans. Description: Antifungal activity against Candida albicans MTCC 227.
The next assay deals with Aspergillus clavatus. The assay is described as follows: Antifungal activity against Aspergillus clavatus MTCC 1323.
The next assay has as its system Aspergillus niger. The assay is described as follows: Antifungal activity against Aspergillus niger MTCC 282.
Another assay concerns Staphylococcus aureus. Description: Antibacterial activity against Staphylococcus aureus MTCC 96.
The subject of a further assay is Bacillus subtilis. The assay is described as follows: Antibacterial activity against Bacillus subtilis MTCC 441.
The subject of a further assay is Escherichia coli. Description: Antibacterial activity against Escherichia coli MTCC 443.
The next assay relates to Streptococcus pyogenes. The assay is described as follows: Antibacterial activity against Streptococcus pyogenes MTCC 442.
Assay [1] relates to Mycobacterium tuberculosis. Description: Antitubercular activity against Mycobacterium tuberculosis H37Rv by Lowenstein-Jensen slope method. In a few lines:
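Lowenstein–Jensen medium used both to grow the strain and to dilute test drugs. Inoculum adjusted to 1 mg/mL. Compounds were made as 2 mg/mL stocks and diluted with 1% DMSO. Primary screen at 500, 250 and 125; actives were retested at 100 down to 1.5625 (twofold series). MIC is the minimum concentration inhibiting 99% of growth. Vehicle and reference controls were included, and tests were run in duplicate.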

Converted amounts (≈) assume the structure as drawn.

What is called MIC99 is an inhibitory concentration at the 99% level, which refers to growth in some studies and to a panel of isolates in others. A higher MIC99 goes with weaker potency. As for `COC1=CC(=O)C[C@@H](C)[C@]12Oc1c(Cl)c(OC)cc(OC)c1C2=O` [GRISEOFULVIN], the MIC99 in the assay with Candida albicans turned out to be 500 µg/mL (≈ 1420 µM); against Aspergillus clavatus, 100 µg/mL (≈ 283 µM); with Aspergillus niger, 100 µg/mL (≈ 283 µM).
Consider GENTAMICIN, for which the MIC99 in the assay with Staphylococcus aureus was 0.25 µg/mL; in the assay on Bacillus subtilis, 1 µg/mL; in the assay with Escherichia coli, 0.05 µg/mL; in the assay with Streptococcus pyogenes it was 0.5 µg/mL.
As to `CC1(C)S[C@@H]2[C@H](NC(=O)[C@H](N)c3ccccc3)C(=O)N2[C@H]1C(=O)O` [AMPICILLIN], the MIC99 against Staphylococcus aureus came to 250 µg/mL (≈ 715 µM); in the assay with Bacillus subtilis, 100 µg/mL (≈ 286 µM); in the assay on Escherichia coli, 100 µg/mL (≈ 286 µM); with Streptococcus pyogenes, 100 µg/mL (≈ 286 µM).
As for `Fc1ccc(-c2nn(-c3ccccc3)cc2C2=NNC(c3ccc(F)cc3)C2)cc1` (configuration not stated), the MIC99 with Staphylococcus aureus stood at 25 µg/mL (≈ 62.4 µM); in the assay on Bacillus subtilis, 25 µg/mL (≈ 62.4 µM); against Candida albicans, 20 µg/mL (≈ 49.9 µM); in assay [1], 25 µg/mL (≈ 62.4 µM); against Escherichia coli, 20 µg/mL (≈ 49.9 µM); with Aspergillus clavatus, 50 µg/mL (≈ 125 µM). Besides, the MIC99 against Aspergillus niger was found to be 50 µg/mL (≈ 125 µM); in the assay on Streptococcus pyogenes it was 25 µg/mL (≈ 62.4 µM).
As to `O=C(/C=C/c1cn(-c2ccccc2)nc1-c1ccc(F)cc1)c1ccc(F)cc1`, the MIC99 against Staphylococcus aureus is 6.25 µg/mL (≈ 16.2 µM); against Bacillus subtilis it was 20 µg/mL (≈ 51.8 µM); with Candida albicans it was 100 µg/mL (≈ 259 µM); in assay [1], 25 µg/mL (≈ 64.7 µM); with Escherichia coli, 25 µg/mL (≈ 64.7 µM); against Aspergillus clavatus it was 20 µg/mL (≈ 51.8 µM). The MIC99 in the assay with Aspergillus niger came to 20 µg/mL (≈ 51.8 µM); with Streptococcus pyogenes it was 10 µg/mL (≈ 25.9 µM).
Take `O=C(N[C@H](CO)[C@H](O)c1ccc([N+](=O)[O-])cc1)C(Cl)Cl` [CHLORAMPHENICOL]: the MIC99 against Staphylococcus aureus, in the assay on Bacillus subtilis, against Escherichia coli and in the assay on Streptococcus pyogenes was 50 µg/mL (≈ 155 µM) throughout.
In the case of NYSTATIN, the MIC99 in the assay on Candida albicans, against Aspergillus clavatus and in the assay on Aspergillus niger was 100 µg/mL in each case.
For the compound `Fc1ccc(-c2nn(-c3ccccc3)cc2C2=NNC(c3ccc(Cl)cc3)C2)cc1` (configuration not stated), the MIC99 in the assay with Staphylococcus aureus was 20 µg/mL (≈ 48 µM); in the assay on Bacillus subtilis it was 25 µg/mL (≈ 60 µM); with Candida albicans, 100 µg/mL (≈ 240 µM); in assay [1], 6.25 µg/mL (≈ 15 µM); with Escherichia coli it was 25 µg/mL (≈ 60 µM); against Aspergillus clavatus it was 50 µg/mL (≈ 120 µM). In addition, the MIC99 was 50 µg/mL (≈ 120 µM) in the assay with Aspergillus niger and 20 µg/mL (≈ 48 µM) against Streptococcus pyogenes.
In the case of `O=C(O)c1cn(C2CC2)c2cc(N3CCNCC3)c(F)cc2c1=O` [CIPROFLOXACIN], the MIC99 in the assay with Staphylococcus aureus came out at 50 µg/mL (≈ 151 µM); in the assay with Bacillus subtilis, 25 µg/mL (≈ 75.4 µM); with Escherichia coli it was 25 µg/mL (≈ 75.4 µM); against Streptococcus pyogenes, 50 µg/mL (≈ 151 µM).
In the case of `Cc1ccc(C2CC(c3cn(-c4ccccc4)nc3-c3ccc(F)cc3)=NN2)cc1` (configuration not stated), the MIC99 in the assay with Staphylococcus aureus is 12.5 µg/mL (≈ 31.5 µM); with Bacillus subtilis, 50 µg/mL (≈ 126 µM); against Candida albicans it was 25 µg/mL (≈ 63.1 µM); in assay [1], 10 µg/mL (≈ 25.2 µM); with Escherichia coli, 50 µg/mL (≈ 126 µM); in the assay on Aspergillus clavatus it was 100 µg/mL (≈ 252 µM). Further, the MIC99 in the assay on Aspergillus niger came out at 100 µg/mL (≈ 252 µM); against Streptococcus pyogenes, 10 µg/mL (≈ 25.2 µM).
For the compound `O=C(/C=C/c1cn(-c2ccccc2)nc1-c1ccc(F)cc1)c1ccc(Br)cc1`, the MIC99 in the assay with Staphylococcus aureus is 25 µg/mL (≈ 55.9 µM); in the assay on Bacillus subtilis, 20 µg/mL (≈ 44.7 µM); in the assay on Candida albicans, 10 µg/mL (≈ 22.4 µM); in assay [1], 50 µg/mL (≈ 112 µM); in the assay on Escherichia coli it was 20 µg/mL (≈ 44.7 µM); against Aspergillus clavatus, greater than 100 µg/mL. For the same compound, the MIC99 against Aspergillus niger was greater than 100 µg/mL; in the assay with Streptococcus pyogenes, 20 µg/mL (≈ 44.7 µM).
Turning to `O=C(/C=C/c1cn(-c2ccccc2)nc1-c1ccc(F)cc1)c1ccccc1`, the MIC99 in the assay with Staphylococcus aureus came out at 10 µg/mL (≈ 27.1 µM); in the assay with Bacillus subtilis, 25 µg/mL (≈ 67.9 µM); with Candida albicans, 25 µg/mL (≈ 67.9 µM); in assay [1], 50 µg/mL (≈ 136 µM); in the assay on Escherichia coli, 20 µg/mL (≈ 54.3 µM); against Aspergillus clavatus, 50 µg/mL (≈ 136 µM). Further, the MIC99 is 50 µg/mL (≈ 136 µM) with Aspergillus niger and 12.5 µg/mL (≈ 33.9 µM) against Streptococcus pyogenes.
With `NNC(=O)c1ccncc1` [ISONIAZID], in assay [1], the MIC99 is 0.2 µg/mL (≈ 1.46 µM).
As to `Fc1ccc(-c2nn(-c3ccccc3)cc2C2=NNC(c3ccccc3)C2)cc1` (configuration not stated), the MIC99 came out at 50 µg/mL (≈ 131 µM) in the assay with Staphylococcus aureus; 20 µg/mL (≈ 52.3 µM) in the assay on Bacillus subtilis; 50 µg/mL (≈ 131 µM) against Candida albicans; 25 µg/mL (≈ 65.4 µM) in assay [1]; 10 µg/mL (≈ 26.1 µM) in the assay on Escherichia coli; 50 µg/mL (≈ 131 µM) in the assay with Aspergillus clavatus. Also, the MIC99 against Aspergillus niger and against Streptococcus pyogenes was 50 µg/mL (≈ 131 µM) each time.
`O=C(/C=C/c1cn(-c2ccccc2)nc1-c1ccc(F)cc1)c1ccc(Cl)cc1`: the MIC99 is 25 µg/mL (≈ 62.1 µM) against Staphylococcus aureus; 12.5 µg/mL (≈ 31 µM) against Bacillus subtilis; 100 µg/mL (≈ 248 µM) with Candida albicans; 10 µg/mL (≈ 24.8 µM) in assay [1]; 6.25 µg/mL (≈ 15.5 µM) in the assay with Escherichia coli; greater than 100 µg/mL with Aspergillus clavatus. Further, the values for the MIC99 with Aspergillus niger and against Streptococcus pyogenes were greater than 100 µg/mL and 20 µg/mL (≈ 49.6 µM), respectively.
With `Cc1ccc(C(=O)/C=C/c2cn(-c3ccccc3)nc2-c2ccc(F)cc2)cc1`, the MIC99 in the assay on Staphylococcus aureus is 20 µg/mL (≈ 52.3 µM); in the assay with Bacillus subtilis it was 20 µg/mL (≈ 52.3 µM); against Candida albicans, 50 µg/mL (≈ 131 µM); in assay [1] it was 6.25 µg/mL (≈ 16.3 µM); in the assay with Escherichia coli it was 12.5 µg/mL (≈ 32.7 µM); against Aspergillus clavatus, 100 µg/mL (≈ 261 µM). In addition, the values for the MIC99 against Aspergillus niger and with Streptococcus pyogenes were 100 µg/mL (≈ 261 µM) and 25 µg/mL (≈ 65.4 µM), respectively.
With `Fc1ccc(-c2nn(-c3ccccc3)cc2C2=NNC(c3ccc(Br)cc3)C2)cc1` (configuration not stated), the MIC99 is 6.25 µg/mL (≈ 13.5 µM) in the assay on Staphylococcus aureus; 10 µg/mL (≈ 21.7 µM) with Bacillus subtilis; 10 µg/mL (≈ 21.7 µM) with Candida albicans; 50 µg/mL (≈ 108 µM) in assay [1]; 6.25 µg/mL (≈ 13.5 µM) with Escherichia coli; 10 µg/mL (≈ 21.7 µM) against Aspergillus clavatus. The MIC99 in the assay on Aspergillus niger and against Streptococcus pyogenes was 10 µg/mL (≈ 21.7 µM) each time.
Turning to `CCn1cc(C(=O)O)c(=O)c2cc(F)c(N3CCNCC3)cc21` [NORFLOXACIN], the MIC99 against Staphylococcus aureus, with Bacillus subtilis, against Escherichia coli and against Streptococcus pyogenes was 10 µg/mL (≈ 31.3 µM) each time.
